Source: ChEMBL document CHEMBL4765349, “Design, synthesis and biological evaluation of novel N-sulfonylamidine-based derivatives as c-Met inhibitors via Cu-catalyzed three-component reaction” (Eur J Med Chem, 2020)
Active and inactive are the calls of the source. No cut-off for these calls is given here.

What was measured:
[1] = target: Mast/stem cell growth factor receptor Kit (Homo sapiens, UniProt P10721); test: Inhibition of c-Kit (unknown origin) using poly (Glu, Tyr)4:1 as substrate in presence of ATP measured after 30 mins by HTRF assay
Summary of the method: (§1)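 Kinase inhibition measured by homogeneous time-resolved fluorescence (HTRF) across a panel of Ron, ALK and other tyrosine kinases, with IC50 as the read-out.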

[2] = Toxicity in Balb/c mouse assessed as survival rate at 200 mg/kg, ip measured after 15 days; format: organism-based; conditions: in vivo, time 15 day
Summary of the method: (§2)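 Acute toxicity: 8-week-old male BALB/c mice, randomized in groups of n = 10, given a single intraperitoneal injection on day zero (vehicle only, 100, 200, 300 or 400 mg/kg). A further untreated group served as normal control. Survival on day 15 was reported as a percentage.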

[3] = target: Epidermal growth factor receptor (Homo sapiens, UniProt P00533); test: Inhibition of EGFR (unknown origin) using poly (Glu, Tyr)4:1 as substrate in presence of ATP measured after 30 mins by HTRF assay; summary of the method: as §1
Chain of Epidermal growth factor receptor (P00533 whole entry): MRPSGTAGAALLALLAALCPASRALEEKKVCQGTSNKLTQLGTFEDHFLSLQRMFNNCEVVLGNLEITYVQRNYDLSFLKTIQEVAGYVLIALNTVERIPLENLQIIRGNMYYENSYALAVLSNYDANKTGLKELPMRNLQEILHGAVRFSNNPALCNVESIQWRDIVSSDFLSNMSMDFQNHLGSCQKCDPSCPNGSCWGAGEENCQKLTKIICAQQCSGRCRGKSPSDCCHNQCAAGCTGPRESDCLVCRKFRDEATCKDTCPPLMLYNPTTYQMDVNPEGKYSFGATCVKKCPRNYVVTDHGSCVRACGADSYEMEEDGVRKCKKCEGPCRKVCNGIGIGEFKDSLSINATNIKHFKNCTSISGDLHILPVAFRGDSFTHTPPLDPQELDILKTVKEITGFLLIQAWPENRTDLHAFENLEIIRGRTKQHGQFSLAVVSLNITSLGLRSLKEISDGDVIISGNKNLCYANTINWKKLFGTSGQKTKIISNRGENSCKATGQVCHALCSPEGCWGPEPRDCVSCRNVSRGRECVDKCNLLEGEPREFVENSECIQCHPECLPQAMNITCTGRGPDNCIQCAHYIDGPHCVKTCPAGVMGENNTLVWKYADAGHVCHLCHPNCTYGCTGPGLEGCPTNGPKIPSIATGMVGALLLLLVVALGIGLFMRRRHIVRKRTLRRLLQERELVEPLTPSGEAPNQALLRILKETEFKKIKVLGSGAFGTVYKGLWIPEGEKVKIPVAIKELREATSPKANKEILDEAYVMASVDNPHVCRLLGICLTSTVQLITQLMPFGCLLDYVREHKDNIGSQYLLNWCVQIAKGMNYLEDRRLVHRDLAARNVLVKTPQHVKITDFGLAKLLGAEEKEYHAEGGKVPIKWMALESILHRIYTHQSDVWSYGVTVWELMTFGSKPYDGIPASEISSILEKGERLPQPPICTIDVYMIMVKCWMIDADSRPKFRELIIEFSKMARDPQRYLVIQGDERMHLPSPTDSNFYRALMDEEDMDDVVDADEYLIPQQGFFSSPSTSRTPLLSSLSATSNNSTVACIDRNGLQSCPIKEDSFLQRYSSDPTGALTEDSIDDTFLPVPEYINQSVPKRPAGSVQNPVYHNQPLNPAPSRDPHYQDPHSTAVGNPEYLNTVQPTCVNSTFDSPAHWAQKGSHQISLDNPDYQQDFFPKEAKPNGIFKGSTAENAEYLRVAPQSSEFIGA

HT-29 = test: cells; conditions: Homo sapiens, HT-29, 72 h
HUVEC = test: cells; conditions: Homo sapiens, 72 h
A549 [4] = test: Induction of apoptosis in human A549 cells assessed as early apoptosis at 1 uM measured after 12 hrs by Annexin V-FITC/ Propidium iodide stain based flow cytometry assay relative to control; format: functional
Summary of the method: (§3)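 Cells double-stained with FITC-annexin V and propidium iodide, then flow cytometry gave the percentages of early and late apoptotic cells.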

[5] = target: T1, Hepatocyte growth factor receptor (Homo sapiens, UniProt P08581); test: Inhibition of c-MET (unknown origin) using poly (Glu, Tyr)4:1 as substrate in presence of ATP measured after 30 mins by HTRF assay
T1 sequence (P08581 whole entry): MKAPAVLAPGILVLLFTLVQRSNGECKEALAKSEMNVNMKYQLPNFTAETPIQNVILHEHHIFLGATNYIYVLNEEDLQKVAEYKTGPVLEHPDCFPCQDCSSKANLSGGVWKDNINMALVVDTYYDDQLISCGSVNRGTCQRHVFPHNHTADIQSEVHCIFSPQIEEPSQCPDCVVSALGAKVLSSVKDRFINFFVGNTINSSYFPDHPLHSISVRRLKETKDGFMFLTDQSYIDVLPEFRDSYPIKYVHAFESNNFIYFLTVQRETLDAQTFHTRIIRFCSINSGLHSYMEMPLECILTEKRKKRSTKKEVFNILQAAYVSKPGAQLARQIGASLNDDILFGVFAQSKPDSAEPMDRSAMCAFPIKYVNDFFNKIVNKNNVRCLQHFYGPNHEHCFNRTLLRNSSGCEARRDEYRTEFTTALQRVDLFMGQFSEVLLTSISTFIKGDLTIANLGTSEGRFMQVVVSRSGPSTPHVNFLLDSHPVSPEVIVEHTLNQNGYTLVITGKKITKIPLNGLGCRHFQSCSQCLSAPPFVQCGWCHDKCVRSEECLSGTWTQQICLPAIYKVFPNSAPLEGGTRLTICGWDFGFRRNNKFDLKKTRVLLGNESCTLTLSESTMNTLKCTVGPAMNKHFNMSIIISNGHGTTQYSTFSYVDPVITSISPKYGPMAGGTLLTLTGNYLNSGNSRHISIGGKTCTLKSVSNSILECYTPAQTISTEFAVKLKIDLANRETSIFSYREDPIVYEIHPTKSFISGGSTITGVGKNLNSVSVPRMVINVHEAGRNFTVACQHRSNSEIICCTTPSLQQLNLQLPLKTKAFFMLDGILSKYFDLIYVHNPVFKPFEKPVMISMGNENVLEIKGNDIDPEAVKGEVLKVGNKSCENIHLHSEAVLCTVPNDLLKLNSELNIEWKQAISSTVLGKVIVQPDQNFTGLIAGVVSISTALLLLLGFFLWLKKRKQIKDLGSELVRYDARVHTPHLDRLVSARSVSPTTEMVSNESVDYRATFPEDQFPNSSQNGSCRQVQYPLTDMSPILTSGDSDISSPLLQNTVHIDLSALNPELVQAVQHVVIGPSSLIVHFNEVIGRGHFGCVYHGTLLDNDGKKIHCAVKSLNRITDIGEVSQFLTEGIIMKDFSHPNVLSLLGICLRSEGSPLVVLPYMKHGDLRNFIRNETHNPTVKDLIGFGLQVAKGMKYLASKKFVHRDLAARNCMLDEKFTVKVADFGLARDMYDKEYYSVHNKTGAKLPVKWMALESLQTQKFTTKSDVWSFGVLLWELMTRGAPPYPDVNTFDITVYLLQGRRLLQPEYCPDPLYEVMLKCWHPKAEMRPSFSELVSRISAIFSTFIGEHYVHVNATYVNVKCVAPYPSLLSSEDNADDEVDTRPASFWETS

MDA-MB-231 = test: Cytotoxicity against human MDA-MB-231 cells assessed as inhibition of cell proliferation measured after 72 hrs by MTT assay; format: functional, cell-based; conditions: MDA-MB-231, 72 h
[6] = Toxicity in Balb/c mouse assessed as survival rate at 300 mg/kg, ip measured after 15 days; format: organism-based; conditions: in vivo, time 15 day; summary of the method: as §2
[7] = Toxicity in Balb/c mouse assessed as anaphylactic response at 100 to 200 mg/kg, ip measured after 15 days; format: organism-based; conditions: in vivo, 360 h, dose 100-200 mg/kg, time 15 day
Summary of the method: (§4)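 Acute toxicity in 8-week-old male BALB/c mice, randomized into groups of n = 10. Single intraperitoneal dose on day 0 of vehicle or 100, 200, 300 or 400 mg/kg, plus an untreated control group. Mice watched for 15 days for deaths, abnormalities, anaphylactic or allergic reactions and body weight loss.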

A549 [8] = test: Induction of apoptosis in human A549 cells assessed as late apoptosis at 1 uM measured after 12 hrs by Annexin V-FITC/ Propidium iodide stain based flow cytometry assay relative to control; format: functional; summary of the method: as §3
[9] = target: ALK tyrosine kinase receptor (Homo sapiens, UniProt Q9UM73); test: Inhibition of ALK (unknown origin) using poly (Glu, Tyr)4:1 as substrate in presence of ATP measured after 30 mins by HTRF assay; summary of the method: as §1
[10] = target: Vascular endothelial growth factor receptor 2 (Homo sapiens, UniProt P35968); test: Inhibition of VEGFR 2 (unknown origin) using poly (Glu, Tyr)4:1 as substrate in presence of ATP measured after 30 mins by HTRF assay
Chain of Vascular endothelial growth factor receptor 2 (P35968 whole entry): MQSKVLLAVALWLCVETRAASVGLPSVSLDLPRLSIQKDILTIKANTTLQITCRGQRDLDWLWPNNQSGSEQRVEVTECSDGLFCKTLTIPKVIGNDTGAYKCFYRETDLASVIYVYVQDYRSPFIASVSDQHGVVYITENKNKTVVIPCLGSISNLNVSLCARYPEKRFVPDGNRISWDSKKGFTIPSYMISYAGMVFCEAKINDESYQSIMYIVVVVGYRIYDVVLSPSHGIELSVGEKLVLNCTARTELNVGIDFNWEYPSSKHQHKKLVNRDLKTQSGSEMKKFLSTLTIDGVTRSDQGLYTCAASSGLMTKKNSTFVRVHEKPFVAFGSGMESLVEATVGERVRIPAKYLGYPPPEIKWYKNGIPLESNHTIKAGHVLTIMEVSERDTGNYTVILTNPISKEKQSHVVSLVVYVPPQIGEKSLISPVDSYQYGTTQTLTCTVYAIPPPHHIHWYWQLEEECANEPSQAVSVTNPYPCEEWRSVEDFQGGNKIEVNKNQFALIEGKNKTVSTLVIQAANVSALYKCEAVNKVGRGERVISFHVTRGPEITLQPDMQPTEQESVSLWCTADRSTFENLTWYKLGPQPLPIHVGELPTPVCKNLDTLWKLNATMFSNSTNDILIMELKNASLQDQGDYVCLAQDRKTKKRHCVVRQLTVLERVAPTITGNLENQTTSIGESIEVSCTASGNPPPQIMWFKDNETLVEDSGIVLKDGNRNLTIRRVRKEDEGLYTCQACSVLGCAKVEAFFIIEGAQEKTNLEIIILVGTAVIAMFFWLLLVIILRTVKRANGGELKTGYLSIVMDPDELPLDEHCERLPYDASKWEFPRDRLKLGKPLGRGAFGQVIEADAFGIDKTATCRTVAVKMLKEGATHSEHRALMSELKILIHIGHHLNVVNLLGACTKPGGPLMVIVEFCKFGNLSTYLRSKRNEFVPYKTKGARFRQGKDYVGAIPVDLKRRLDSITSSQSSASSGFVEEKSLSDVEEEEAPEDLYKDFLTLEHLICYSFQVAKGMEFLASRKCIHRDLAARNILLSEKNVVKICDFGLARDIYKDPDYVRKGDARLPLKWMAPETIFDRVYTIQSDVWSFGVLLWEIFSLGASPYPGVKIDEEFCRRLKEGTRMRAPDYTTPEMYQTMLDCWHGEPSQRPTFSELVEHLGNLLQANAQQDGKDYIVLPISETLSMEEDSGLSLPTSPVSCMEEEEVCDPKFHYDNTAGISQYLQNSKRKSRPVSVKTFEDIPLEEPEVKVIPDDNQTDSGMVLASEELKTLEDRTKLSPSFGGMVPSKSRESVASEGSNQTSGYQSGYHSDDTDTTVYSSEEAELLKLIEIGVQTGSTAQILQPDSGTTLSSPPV

[11] = target: Macrophage-stimulating protein receptor (Homo sapiens, UniProt Q04912); test: Inhibition of Ron (unknown origin) using poly (Glu, Tyr)4:1 as substrate in presence of ATP measured after 30 mins by HTRF assay; summary of the method: as §1
[12] = target: T1, Hepatocyte growth factor receptor; test: Inhibition of human c-MET phosphorylation in human A549 cells measured after 1 hr by western blot analysis; conditions: dose 2-8 µmol/L
A549 [13] = test: cells; conditions: Homo sapiens, A549, 72 h
[14] = Oral bioavailability in Balb/c mouse at 8 mg/kg measured after 24 hrs by LC/MS/MS analysis; format: ADME, organism-based; conditions: in vivo
Summary of the method: (§5)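 BALB/c mice dosed once orally at 8 mg/kg or intravenously at 2 mg/kg. Plasma concentration followed over time, and Cmax, Tmax, AUC0-∞, elimination half-life, clearance and oral bioavailability were derived from it.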

[15] = Toxicity in Balb/c mouse assessed as no abnormality at 100 to 200 mg/kg, ip measured after 15 days; format: organism-based; conditions: in vivo, 360 h, dose 100-200 mg/kg, time 15 day; summary of the method: as §4
[16] = AUC (0 to infinity) in Balb/c mouse at 8 mg/kg, po measured after 24 hrs by LC/MS/MS analysis; format: ADME, organism-based; set-up: route oral, time 24 hrs, dose 8 mg/kg; conditions: in vivo; summary of the method: as §5
[17] = Selectivity index, ratio of IC50 for human FHC cells assessed as inhibition of cell proliferation to IC50 of HT-29 cells assessed as inhibition of cell proliferation; format: toxicity; conditions: FHC cells versus HT-29 cells, read-out: Selectivity Index
[18] = target: Platelet-derived growth factor receptor alpha (Homo sapiens, UniProt P16234); test: Inhibition of PDGFR alpha (unknown origin) using poly (Glu, Tyr)4:1 as substrate in presence of ATP measured after 30 mins by HTRF assay; summary of the method: as §1
Chain of Platelet-derived growth factor receptor alpha (P16234 whole entry): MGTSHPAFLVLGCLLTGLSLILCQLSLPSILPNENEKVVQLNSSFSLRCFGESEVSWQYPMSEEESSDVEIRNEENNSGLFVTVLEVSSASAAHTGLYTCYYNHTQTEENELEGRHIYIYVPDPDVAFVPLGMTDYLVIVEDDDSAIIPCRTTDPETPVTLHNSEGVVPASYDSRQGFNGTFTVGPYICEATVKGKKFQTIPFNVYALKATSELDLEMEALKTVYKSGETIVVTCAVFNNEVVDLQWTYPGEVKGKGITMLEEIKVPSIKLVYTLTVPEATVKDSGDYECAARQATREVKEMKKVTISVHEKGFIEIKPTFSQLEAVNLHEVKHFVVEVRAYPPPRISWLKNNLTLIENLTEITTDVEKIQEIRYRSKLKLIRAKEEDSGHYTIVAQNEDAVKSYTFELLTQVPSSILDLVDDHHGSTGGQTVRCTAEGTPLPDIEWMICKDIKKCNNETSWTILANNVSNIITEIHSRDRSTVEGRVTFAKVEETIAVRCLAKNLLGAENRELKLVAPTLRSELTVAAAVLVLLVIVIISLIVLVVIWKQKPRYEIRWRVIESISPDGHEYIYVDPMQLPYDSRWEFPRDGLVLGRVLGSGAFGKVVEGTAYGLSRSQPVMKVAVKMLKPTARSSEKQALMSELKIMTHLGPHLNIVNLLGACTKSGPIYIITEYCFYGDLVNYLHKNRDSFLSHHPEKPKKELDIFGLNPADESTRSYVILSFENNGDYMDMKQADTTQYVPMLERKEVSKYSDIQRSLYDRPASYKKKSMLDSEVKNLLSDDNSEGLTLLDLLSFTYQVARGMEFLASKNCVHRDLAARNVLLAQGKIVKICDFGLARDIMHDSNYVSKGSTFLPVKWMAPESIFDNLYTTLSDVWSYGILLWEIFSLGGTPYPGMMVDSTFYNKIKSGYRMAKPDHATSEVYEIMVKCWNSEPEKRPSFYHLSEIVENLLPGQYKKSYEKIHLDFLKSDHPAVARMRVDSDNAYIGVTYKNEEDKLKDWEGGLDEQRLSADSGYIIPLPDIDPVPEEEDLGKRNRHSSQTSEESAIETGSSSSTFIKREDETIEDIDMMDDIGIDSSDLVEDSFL

COCC/C(=N\S(=O)(=O)Cc1ccc(Cl)cc1)Nc1ccc(Oc2ccnc3cc(OCCCN4CCOCC4)c(OC)cc23)c(F)c1
IC50 [1]: 4.26 nM | survival at 360 h [2]: 100% | IC50 [3]: > 10000 nM | IC50 (HT-29): 320 nM | IC50 (HUVEC): 1350 nM | Activity (A549 [4]): 15.69% | IC50 [5]: 2.89 nM | IC50 (MDA-MB-231): 720 nM | survival at 360 h [6]: 70% | Activity [7]: Non-Toxic | Activity (A549 [8]): 30.99% | IC50 [9]: > 10000 nM | IC50 [10]: 673 nM | IC50 [11]: 412 nM | inhibition [12]: Active | IC50 (A549 [13]): 280 nM | bioavailability [14]: 74% | Activity [15]: Non-Toxic | AUC [16]: 6.8 µg/h/mL | selectivity ratio [17]: 19.1 | IC50 [18]: 384 nM
